The values below come from PMC9275543 (Chromatographia, 2022).

In assay [1] the target is T1, ACE2 (Homo sapiens, UniProt Q9BYF1). Conditions: cell chromatography; cited from earlier work.
Assay [2] concerns the target T1, ACE2. Kind of assay: Competition experiment with SARS-CoV-2 RBD on the ACE2 affinity column. The class given is binding. Conditions: from competition with SARS-CoV-2 RBD.
The target in assay [3] is SARS-CoV-2-Main protease (Main pro) (Severe acute respiratory syndrome coronavirus 2, UniProt P0DTD1). Kind of assay: Normalized breakthrough curves on the Main pro affinity capillary column. The assay is classed as binding. In outline: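 Recombinant biotinylated Main pro was loaded at 10 μM and 30 nL/min onto a neutravidin poly(GMA-co-EDMA) monolith capillary, immobilising about 1.60 pmol (n = 6). Free test compound and its PEG-dispersed oxidised MWCNT nanovector (5 μM) were flushed in 50 mM PBS pH 7.4. Reference columns were neutravidin-only and ACE2. UV was read at 238 nm. Breakthrough was normalised as outlet/inlet absorbance versus tp/t0, with t0 from DMSO.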

For assay [4], the target named is angiotensin-converting enzyme 2 (ACE2) (Homo sapiens, UniProt Q9BYF1). Kind of assay: Frontal analysis on the ACE2 affinity capillary column. The assay is classed as binding. Conditions: 5 μM; 25 μm i.d., 40 mm; 30 nL/min; 25 °C.
Sequence of angiotensin-converting enzyme 2 (ACE2) (Q9BYF1 18-805): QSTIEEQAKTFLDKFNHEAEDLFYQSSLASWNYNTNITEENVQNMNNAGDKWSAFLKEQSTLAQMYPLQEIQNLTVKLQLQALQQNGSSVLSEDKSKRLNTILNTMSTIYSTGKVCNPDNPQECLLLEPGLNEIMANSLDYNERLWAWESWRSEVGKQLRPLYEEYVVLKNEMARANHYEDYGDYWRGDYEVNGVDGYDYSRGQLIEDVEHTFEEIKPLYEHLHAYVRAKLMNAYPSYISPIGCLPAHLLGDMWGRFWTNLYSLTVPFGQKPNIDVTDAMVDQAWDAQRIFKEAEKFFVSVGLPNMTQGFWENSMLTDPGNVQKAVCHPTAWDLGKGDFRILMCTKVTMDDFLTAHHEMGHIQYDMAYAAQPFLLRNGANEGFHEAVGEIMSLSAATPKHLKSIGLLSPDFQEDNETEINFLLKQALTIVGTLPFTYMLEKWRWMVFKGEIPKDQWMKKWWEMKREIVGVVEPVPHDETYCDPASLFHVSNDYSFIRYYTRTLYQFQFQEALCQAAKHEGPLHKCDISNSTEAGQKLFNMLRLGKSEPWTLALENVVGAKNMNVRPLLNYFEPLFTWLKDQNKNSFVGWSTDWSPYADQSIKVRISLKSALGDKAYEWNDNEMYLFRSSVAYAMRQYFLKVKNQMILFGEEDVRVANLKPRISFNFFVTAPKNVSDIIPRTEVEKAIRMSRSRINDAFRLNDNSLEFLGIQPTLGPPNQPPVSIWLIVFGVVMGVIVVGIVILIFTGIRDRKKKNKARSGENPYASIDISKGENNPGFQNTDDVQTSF
Assay [5] in a line: Breakthrough on neutravidin control column. The assay is classed as binding. Conditions: 5 μM; 25 μm i.d.; 30 nL/min; 25 °C; no ACE2 or Main pro. Summed up:
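Frontal analysis: free test compound or its PEG-dispersed oxidized multiwall carbon nanotube nanovector, each at 5 μM in 50 mM PBS pH 7.4, flushed successively through a neutravidin poly(GMA-co-EDMA) monolith capillary (40 mm, 25 μm i.d.) with no grafted receptor. Run at 30 nL min−1 and 25 °C with UV detection at 238 nm. Saturation plateau time tp is normalized to DMSO-derived dead time t0.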

The target in assay [6] is T1, ACE2. Conditions: surface plasmon resonance; cited from earlier work. On the technique in general: In SPR one partner is held on a chip, and binding of the other changes the refractive index at the surface.

Like-named read-outs stand apart in the source and are kept apart here. Bounds are passed on as bounds.

T1 sequence (Q9BYF1 18-805): as above

As for `CCN(CC)CCCC(C)Nc1ccnc2cc(Cl)ccc12` (stereo not shown) [Chloroquine, chloroquine], in assay [1], the dissociation constant Kd (usually the concentration at which binding is half-saturated) was 1.3 µM.
In the case of `C[C@@H]1C[C@H]2[C@@H]3CCC4=CC(=O)C=C[C@]4(C)[C@@]3(F)[C@@H](O)C[C@]2(C)[C@@]1(O)C(=O)CO` [Dexamethasone], the “binding site on ACE2” value in assay [2] is “bound on the orthosteric site of ACE2 with specific interaction”. Further, the Kd in assay [3] was greater than 5 µM; in assay [6] it was 9 µM. Also, the “normalized breakthrough time on the Main pro column” value in assay [3] (5 μM, 25 μm i.d., 40 mm, 30 nL/min, 25 °C) was “above 1”. Also, the “normalized breakthrough time on the ACE2 column” value in assay [4] is “above 1”. Besides, the “normalized breakthrough time t/t0 on neutravidin control column” value in assay [5] is roughly 1.
